Data from ChEMBL document CHEMBL3612041, “Combating highly resistant emerging pathogen Mycobacterium abscessus and Mycobacterium tuberculosis with novel salicylanilide esters and carbamates” (Eur J Med Chem, 2015).
Converted amounts (≈) assume the structure as drawn.

Legend:
[1] = system: Mycobacterium tuberculosis; experiment: Antimycobacterial activity against Mycobacterium tuberculosis H37Rv ATCC 27294 after 28 days by serial dilution method; assay type: functional; conditions: for MIC: Mycobacterium tuberculosis, H37Rv ATCC 27294, 672 h
Outline: (§1)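 Serial dilution in in-house Sula semisynthetic medium, pH 6.5. Compounds added as DMSO solutions at 10 doses, final 0.05–100 µg/mL. Incubation at 37 °C, 7 days for M. abscessus and 28 days for M. tuberculosis strains. MIC taken as the lowest concentration giving visible growth inhibition, confirmed by CFU on drug-free Löwenstein-Jensen medium after further equal incubation. Repeated at least twice.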

[2] = Selectivity index, ratio of IC50 for human MONO-MAC-6 cells to MIC for Mycobacterium tuberculosis H37Rv ATCC 27294; assay type: toxicity; conditions: read-out: Selectivity Index
MONO-MAC-6 = experiment: Cytostatic activity against human MONO-MAC-6 cells assessed as cell viability after 16 hrs by MTT assay; assay type: cell-based; conditions: MONO-MAC-6, 16 h
Outline: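 MonoMac6 cells kept in RPMI-1640 with 10% FCS, 2 mM L-glutamine and gentamycin at 37 °C, 5% CO2. Cells plated 10⁵ per well and treated after 24 h for 16 h in serum-free RPMI (1.0 v/v% DMSO), 5×10⁻² to 10² µM. MTT at 367 µg/mL final for 3.5 h, crystals dissolved in DMSO, OD540 minus OD620. Cytotoxicity % versus untreated control fitted sigmoidally for IC50. Two independent experiments, 4–8 parallels.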

[3] = system: Mycobacteroides abscessus; experiment: Antimycobacterial activity against Mycobacterium abscessus ATCC 19977 after 7 days by serial dilution method; assay type: functional; outline: as §1
[4] = Selectivity index, ratio of IC50 for human MONO-MAC-6 cells to MIC for Mycobacterium abscessus ATCC 19977; assay type: toxicity; conditions: read-out: Selectivity Index
[5] = Solubility of the compound in RPMI-1640/Sula media by spectrophotometric analysis; assay type: physicochemical
Outline: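 Solubility measured under assay conditions in RPMI and Sula media with 1 v/v% DMSO. Undissolved compound removed on a PVDF filter. 120 µL filtrate mixed with 80 µL acetonitrile, and concentration measured spectrophotometrically.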

[6] = system: Mycobacteroides abscessus; experiment: Potency index, ratio of ciprofloxacin MIC to compound MIC for Mycobacterium abscessus ATCC 19977; assay type: functional
[7] = system: Mycobacteroides abscessus; experiment: Potency index, ratio of gentamicin MIC to compound MIC for Mycobacterium abscessus ATCC 19977; assay type: functional
[8] = Mycobacteroides abscessus, ATCC 19977, 168 h

Molecule | Activity [1] [CFU] | MIC [1] [µM] | selectivity ratio [2] | IC50 (MONO-MAC-6) [µM] | Activity [3] [CFU] | MIC [3, 8] [µM] | selectivity ratio [4] | solubility [5] [µM] | MIC [3] [µM] | Ratio [6] | Ratio [7]
O=C(NCCCl)Oc1ccc(Cl)cc1C(=O)Nc1ccc(C(F)(F)F)cc1 | 1 | 0.5 (≈ 0.211 µg/mL) | 15.2 | 7.6 | 0 | 1.2 (≈ 0.505 µg/mL) | 6.3 | < 50 |  |  | 
O=C(NCCCCl)Oc1ccc(Cl)cc1C(=O)Nc1ccc(C(=O)c2ccccc2)cc1 | 3 | 8.5 (≈ 4.01 µg/mL) | 1.9 | 16.1 | 0 | 42.5 (≈ 20 µg/mL) | 0.4 | < 50 |  |  | 
O=C(Oc1ccc(Br)cc1C(=O)Nc1ccc(Cl)c(Cl)c1)c1cnc(Cl)cn1 | 1 | 2 (≈ 1 µg/mL) | 2.9 | 5.7 | 0 | 1 (≈ 0.502 µg/mL) | 5.7 | < 100 |  |  | 
O=C(c1ccccc1)c1ccc(NC(=O)c2cc(Br)ccc2O)cc1 | 2 | 12.7 (≈ 5.03 µg/mL) | 1.7 | 21.8 | 0 | 25.3 (≈ 10 µg/mL) | 0.9 | < 50 |  |  | 
O=C(Oc1ccc(Cl)cc1C(=O)Nc1ccc(Cl)c(Cl)c1)c1cnc(Cl)cn1 | 10 | 1.1 (≈ 0.503 µg/mL) | 9.2 | 10.1 | 0 | 1.1 (≈ 0.503 µg/mL) | 9.2 | < 100 |  |  | 
O=C(Nc1ccc(C(F)(F)F)cc1)c1cc(Cl)ccc1O | 0 | 1.6 (≈ 0.505 µg/mL) |  | 5.3 | 0 | 3.2 (≈ 1.01 µg/mL) |  |  |  |  | 
O=C(c1ccccc1)c1ccc(NC(=O)c2cc(Cl)ccc2O)cc1 | 3 | 14.2 (≈ 5 µg/mL) | 3.4 | 48 | 0 | 28.5 (≈ 10 µg/mL) | 1.7 | < 50 |  |  | 
O=C(NCCCl)Oc1ccc(Cl)cc1C(=O)Nc1ccc(C(=O)c2ccccc2)cc1 | 2 | 8.7 (≈ 3.98 µg/mL) | 4.3 | 37.8 | 0 | 43.6 (≈ 19.9 µg/mL) | 0.9 | < 50 |  |  | 
O=C(NCCCCl)Oc1ccc(Cl)cc1C(=O)Nc1ccc(Cl)c(Cl)c1 | 0 | 2.3 (≈ 1 µg/mL) | 1.1 | 2.5 | 0 | 1.2 (≈ 0.523 µg/mL) | 2.1 | < 50 |  |  | 
GENTAMICIN |  |  |  |  |  |  |  |  | 10.5 |  | 
O=C(Oc1ccc(Cl)cc1C(=O)Nc1ccc(C(F)(F)F)cc1)c1cnc(Cl)cn1 | 3 | 1.1 (≈ 0.502 µg/mL) | 1 | 1.1 | 0 | 5.5 (≈ 2.51 µg/mL) | 0.2 | < 100 |  |  | 
O=C(NCCCCl)Oc1ccc(Cl)cc1C(=O)Nc1ccc(C(F)(F)F)cc1 | 1 | 0.5 (≈ 0.218 µg/mL) | 17.6 | 8.8 | 0 | 0.2 (≈ 0.087 µg/mL) | 44 | < 50 |  | 15 | 53
O=C(NCCCCl)Oc1ccc(Br)cc1C(=O)Nc1ccc(Cl)c(Cl)c1 | 2 | 0.4 (≈ 0.192 µg/mL) | 23.8 | 9.5 | 0 | 2.1 (≈ 1.01 µg/mL) | 4.5 | < 50 |  |  | 
O=C(Nc1ccc(Cl)c(Cl)c1)c1cc(Cl)ccc1O | 2 | 1.6 (≈ 0.507 µg/mL) | 2.3 | 3.6 | 0 | 3.2 (≈ 1.01 µg/mL) | 1.1 | < 100 |  |  | 
CCCNC(=O)Oc1ccc(Cl)cc1C(=O)Nc1ccc(Cl)c(Cl)c1 | 0 | 0.2 (≈ 0.0803 µg/mL) | 35 | 7 | 0 | 1.3 (≈ 0.522 µg/mL) | 5.4 | < 50 |  |  | 
O=C(Nc1ccc(Cl)c(Cl)c1)c1cc(Br)ccc1O | 2 | 1.4 (≈ 0.505 µg/mL) | 2.5 | 3.5 | 0 | 7 (≈ 2.53 µg/mL) | 0.5 | < 100 |  |  | 
O=C(NCCCl)Oc1ccc(Br)cc1C(=O)Nc1ccc(C(F)(F)F)cc1 | 0 | 0.4 (≈ 0.186 µg/mL) | 23.3 | 9.3 | 0 | 4.3 (≈ 2 µg/mL) | 2.2 | < 50 |  |  | 
O=C(NCCCCl)Oc1ccc(Br)cc1C(=O)Nc1ccc(C(=O)c2ccccc2)cc1 | 2 | 8.7 (≈ 4.49 µg/mL) | 1.4 | 12.6 | 0 | 38.9 (≈ 20.1 µg/mL) | 0.3 | < 50 |  |  | 
NNC(=O)c1ccncc1 [ISONIAZID] | 0 | 1.17 (≈ 0.16 µg/mL) |  |  | 26 | 292 (≈ 40 µg/mL) |  |  |  |  | 
CCCNC(=O)Oc1ccc(Cl)cc1C(=O)Nc1ccc(C(=O)c2ccccc2)cc1 | 3 | 9.2 (≈ 4.02 µg/mL) | 2 | 18.7 | 0 | 22.9 (≈ 10 µg/mL) | 0.8 | < 50 |  |  | 
O=C(NCCCl)Oc1ccc(Cl)cc1C(=O)Nc1ccc(Cl)c(Cl)c1 | 2 | 1.2 (≈ 0.507 µg/mL) | 3.8 | 4.6 | 0 | 1.2 (≈ 0.507 µg/mL) | 3.8 | < 50 |  |  | 
O=C(NCCCl)Oc1ccc(Br)cc1C(=O)Nc1ccc(Cl)c(Cl)c1 | 2 | 0.2 (≈ 0.0933 µg/mL) | 34.5 | 6.9 | 0 | 0.2 (≈ 0.0933 µg/mL) | 34.5 | < 50 |  | 15 | 53
O=C(NCCCl)Oc1ccc(Br)cc1C(=O)Nc1ccc(C(=O)c2ccccc2)cc1 | 2 | 8 (≈ 4.01 µg/mL) | 3.1 | 24.9 | 0 | 40 (≈ 20.1 µg/mL) | 0.6 | < 50 |  |  | 
O=C(O)c1cn(C2CC2)c2cc(N3CCNCC3)c(F)cc2c1=O [CIPROFLOXACIN] |  |  |  |  |  | 3 (≈ 0.994 µg/mL) |  |  |  |  | 
